Here are results for one compound from ChEMBL document CHEMBL5661979, “Pharmacological inhibition of BMK1 suppresses tumor growth through promyelocytic leukemia protein” (Cancer Cell, 2010).

In assay [1] the target is Cyclin-dependent kinase 12 (Homo sapiens, UniProt Q9NYV4). Briefly: Inhibition of CRK7 in human HeLa cells lysate pre incubated for 15 mins followed by ADP acyl phosphate probe addition and measured after 10 mins by LC-MS/MS analysis. The assay is classed as subcellular.
For assay [2], the target named is T1, Serine/threonine-protein kinase Sgk3 (Homo sapiens) (UniProt Q96BR1).
T1 sequence (whole entry): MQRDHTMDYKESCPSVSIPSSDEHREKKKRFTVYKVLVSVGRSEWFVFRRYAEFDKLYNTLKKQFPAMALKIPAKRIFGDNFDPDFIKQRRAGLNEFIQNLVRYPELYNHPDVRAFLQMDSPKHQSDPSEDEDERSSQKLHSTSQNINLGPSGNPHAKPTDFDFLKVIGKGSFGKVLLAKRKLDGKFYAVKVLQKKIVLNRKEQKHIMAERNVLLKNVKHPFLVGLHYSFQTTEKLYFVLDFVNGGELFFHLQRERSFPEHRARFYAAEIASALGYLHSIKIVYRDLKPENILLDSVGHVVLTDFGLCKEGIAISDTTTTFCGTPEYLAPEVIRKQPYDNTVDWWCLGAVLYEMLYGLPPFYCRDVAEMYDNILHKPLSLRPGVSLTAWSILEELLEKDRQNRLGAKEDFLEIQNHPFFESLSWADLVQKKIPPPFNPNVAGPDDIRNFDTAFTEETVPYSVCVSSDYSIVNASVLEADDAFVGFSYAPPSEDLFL
The assay can be described thus: Inhibition of SGK3 in human HeLa cells lysate at 2 uM pre incubated for 15 mins followed by ADP acyl phosphate probe addition and measured after 10 mins by LC-MS/MS analysis relative to control. Particulars: time 25.0 min. It counts as subcellular.

The target in another assay is RPS6KA1/RPS6KA2/RPS6KA3 (Homo sapiens, UniProt P51812+Q15349+Q15418). Briefly: Inhibition of RSK1/2/3 in human HeLa cells lysate at 50 uM pre incubated for 15 mins followed by ADP acyl phosphate probe addition and measured after 10 mins by LC-MS/MS analysis relative to control. It counts as subcellular. The conditions noted are these: time 25.0 min.
The target of assay [3] is Serine/threonine-protein kinase MRCK beta (Homo sapiens, UniProt Q9Y5S2). Briefly: Inhibition of MRCKB in human HeLa cells lysate pre incubated for 15 mins followed by ATP acyl phosphate probe addition and measured after 10 mins by LC-MS/MS analysis. It counts as subcellular.
Assay [4] concerns the target T2, EKC/KEOPS complex subunit TP53RK (Homo sapiens) (UniProt Q96S44).
T2 sequence (whole entry): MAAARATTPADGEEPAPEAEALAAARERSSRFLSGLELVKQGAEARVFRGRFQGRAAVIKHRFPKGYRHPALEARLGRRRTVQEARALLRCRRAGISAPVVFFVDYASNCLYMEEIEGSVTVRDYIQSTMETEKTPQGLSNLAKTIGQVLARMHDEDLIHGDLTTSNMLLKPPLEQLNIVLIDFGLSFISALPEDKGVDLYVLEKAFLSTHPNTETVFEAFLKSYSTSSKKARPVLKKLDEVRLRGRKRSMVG
Briefly: Inhibition of PRPK in human HeLa cells lysate at 2 uM pre incubated for 15 mins followed by ATP acyl phosphate probe addition and measured after 10 mins by LC-MS/MS analysis relative to control. Particulars: time 25.0 min. It counts as subcellular.

Assay [5] concerns the target Serine/threonine-protein kinase greatwall (Homo sapiens, UniProt Q96GX5). Briefly: Inhibition of MASTL in human HeLa cells lysate pre incubated for 15 mins followed by ATP acyl phosphate probe addition and measured after 10 mins by LC-MS/MS analysis. The assay is classed as subcellular.
For assay [6], the target named is T3, Mixed lineage kinase domain-like protein (Homo sapiens) (UniProt Q8NB16).
T3 sequence (whole entry): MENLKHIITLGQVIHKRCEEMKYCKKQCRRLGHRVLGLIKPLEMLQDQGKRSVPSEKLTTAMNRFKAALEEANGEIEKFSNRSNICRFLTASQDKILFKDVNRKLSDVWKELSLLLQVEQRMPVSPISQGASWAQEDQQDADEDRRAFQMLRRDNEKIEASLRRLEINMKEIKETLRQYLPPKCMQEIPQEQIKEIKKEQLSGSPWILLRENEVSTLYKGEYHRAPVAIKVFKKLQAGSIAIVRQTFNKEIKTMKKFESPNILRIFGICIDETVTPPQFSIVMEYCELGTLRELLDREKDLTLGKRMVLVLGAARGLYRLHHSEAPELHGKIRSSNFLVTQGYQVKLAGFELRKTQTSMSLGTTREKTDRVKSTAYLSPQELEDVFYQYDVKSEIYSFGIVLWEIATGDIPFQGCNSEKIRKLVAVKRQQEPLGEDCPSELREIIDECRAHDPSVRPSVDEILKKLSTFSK
The assay can be described thus: Inhibition of MLKL in human HeLa cells lysate at 10 uM pre incubated for 15 mins followed by ATP acyl phosphate probe addition and measured after 10 mins by LC-MS/MS analysis relative to control. It counts as subcellular. The conditions noted are these: time 25.0 min.

The target of assay [7] is Cyclin-dependent kinase 11B (Homo sapiens, UniProt P21127). Briefly: Inhibition of PITSLRE in human HeLa cells lysate at 50 uM pre incubated for 15 mins followed by ATP acyl phosphate probe addition and measured after 10 mins by LC-MS/MS analysis relative to control. The assay is classed as subcellular. Particulars: time 25.0 min.
Assay [8] has as its target Cyclin-dependent kinase 9 (Homo sapiens, UniProt P50750). The assay can be described thus: Inhibition of CDK9 in human HeLa cells lysate at 50 uM pre incubated for 15 mins followed by ATP acyl phosphate probe addition and measured after 10 mins by LC-MS/MS analysis relative to control. The assay is classed as subcellular. Particulars: time 25.0 min. A digest of the protocol:
(§1)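 KiNativ profiling in HeLa lysate (5 mg/mL total protein). Lysate incubated 15 min with inhibitor at 50, 10, 2, 0.8 or 0 μM. ATP or ADP acylphosphate probe then added (5 μM final) and reacted 10 min. Reaction stopped with urea and analysed by targeted MS, using up to four fragment ions per kinase peptide-probe conjugate. % inhibition taken against untreated lysate. Run in duplicate.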

Assay [9] concerns the target Calcium/calmodulin-dependent protein kinase type II subunit gamma (Homo sapiens, UniProt Q13555). Briefly: Inhibition of CAMK2g in human HeLa cells lysate at 10 uM pre incubated for 15 mins followed by ADP acyl phosphate probe addition and measured after 10 mins by LC-MS/MS analysis relative to control. It counts as subcellular. Particulars: time 25.0 min. The procedure, abridged:
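KiNativ-type profiling in HeLa lysate (5 mg/mL total protein). Lysate preincubated 15 min with inhibitor at 50, 10, 2, 0.8 or 0 μM, then ATP or ADP acylphosphate probe added (5 μM final) for 10 min. Reaction stopped with urea and analysed by targeted MS, using up to four fragment ions per kinase peptide-probe conjugate. % inhibition calculated against untreated lysate. Duplicate reactions.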

For assay [10], the target named is Phosphatidylinositol 4-kinase alpha (Homo sapiens, UniProt P42356). Briefly: Inhibition of PIK4CA in human HeLa cells lysate at 10 uM pre incubated for 15 mins followed by ATP acyl phosphate probe addition and measured after 10 mins by LC-MS/MS analysis relative to control. The assay is classed as subcellular. The conditions noted are these: time 25.0 min.
Chain of Phosphatidylinositol 4-kinase alpha (P42356 whole entry, looked up): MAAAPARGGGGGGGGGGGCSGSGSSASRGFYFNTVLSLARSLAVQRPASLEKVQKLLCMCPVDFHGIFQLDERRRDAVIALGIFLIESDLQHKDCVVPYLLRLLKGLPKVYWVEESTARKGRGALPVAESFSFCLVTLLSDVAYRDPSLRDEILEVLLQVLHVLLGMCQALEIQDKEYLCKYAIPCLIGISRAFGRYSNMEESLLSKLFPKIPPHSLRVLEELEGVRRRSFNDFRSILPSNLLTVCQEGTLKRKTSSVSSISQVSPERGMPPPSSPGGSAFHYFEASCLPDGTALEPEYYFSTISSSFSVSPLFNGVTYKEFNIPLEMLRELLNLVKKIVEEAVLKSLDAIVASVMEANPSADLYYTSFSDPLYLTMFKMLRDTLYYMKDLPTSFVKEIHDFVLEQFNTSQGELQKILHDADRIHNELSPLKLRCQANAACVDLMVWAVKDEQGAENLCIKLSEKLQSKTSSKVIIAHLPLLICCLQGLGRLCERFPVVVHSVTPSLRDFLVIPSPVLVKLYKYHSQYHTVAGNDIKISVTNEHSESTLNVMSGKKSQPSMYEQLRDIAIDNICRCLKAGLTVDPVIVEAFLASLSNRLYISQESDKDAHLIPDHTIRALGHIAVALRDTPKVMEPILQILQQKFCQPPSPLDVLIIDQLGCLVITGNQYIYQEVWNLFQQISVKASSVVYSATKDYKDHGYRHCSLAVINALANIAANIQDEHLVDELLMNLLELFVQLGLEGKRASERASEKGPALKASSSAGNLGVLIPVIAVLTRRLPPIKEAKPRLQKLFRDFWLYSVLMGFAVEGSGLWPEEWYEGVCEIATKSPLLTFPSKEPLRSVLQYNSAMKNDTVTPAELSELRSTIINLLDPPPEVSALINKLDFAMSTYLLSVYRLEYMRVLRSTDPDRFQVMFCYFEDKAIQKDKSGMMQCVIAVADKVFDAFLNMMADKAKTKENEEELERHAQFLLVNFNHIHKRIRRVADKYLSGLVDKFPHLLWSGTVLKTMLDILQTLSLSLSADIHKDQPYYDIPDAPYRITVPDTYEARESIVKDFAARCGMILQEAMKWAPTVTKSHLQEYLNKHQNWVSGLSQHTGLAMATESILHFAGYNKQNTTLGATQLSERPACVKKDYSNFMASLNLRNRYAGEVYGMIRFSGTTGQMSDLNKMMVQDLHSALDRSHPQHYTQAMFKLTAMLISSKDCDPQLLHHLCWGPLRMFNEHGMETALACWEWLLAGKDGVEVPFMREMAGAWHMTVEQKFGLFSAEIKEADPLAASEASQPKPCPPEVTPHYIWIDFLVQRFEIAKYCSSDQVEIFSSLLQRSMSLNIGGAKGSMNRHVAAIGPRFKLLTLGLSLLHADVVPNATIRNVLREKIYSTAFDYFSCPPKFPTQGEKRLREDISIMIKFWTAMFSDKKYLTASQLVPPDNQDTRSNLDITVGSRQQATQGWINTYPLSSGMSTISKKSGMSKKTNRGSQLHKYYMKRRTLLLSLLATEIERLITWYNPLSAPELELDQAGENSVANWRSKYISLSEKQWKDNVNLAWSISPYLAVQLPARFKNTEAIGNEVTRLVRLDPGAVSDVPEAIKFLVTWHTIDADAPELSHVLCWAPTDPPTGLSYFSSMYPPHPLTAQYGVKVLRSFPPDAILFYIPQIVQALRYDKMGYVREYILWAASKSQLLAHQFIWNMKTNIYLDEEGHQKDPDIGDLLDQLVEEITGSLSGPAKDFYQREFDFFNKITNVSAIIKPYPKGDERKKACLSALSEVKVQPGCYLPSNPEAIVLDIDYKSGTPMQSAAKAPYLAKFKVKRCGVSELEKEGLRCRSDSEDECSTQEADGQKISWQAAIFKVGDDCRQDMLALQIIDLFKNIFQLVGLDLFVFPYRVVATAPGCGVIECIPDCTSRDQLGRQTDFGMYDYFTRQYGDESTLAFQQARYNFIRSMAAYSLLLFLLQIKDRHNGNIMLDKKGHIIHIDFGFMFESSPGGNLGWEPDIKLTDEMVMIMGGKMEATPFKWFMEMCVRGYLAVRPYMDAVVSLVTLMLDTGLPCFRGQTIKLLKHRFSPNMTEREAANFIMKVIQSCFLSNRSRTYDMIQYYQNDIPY
A short description of assay [11]: Inhibition of CDK5/PRKX/PRKY in human HeLa cells lysate at 50 uM pre incubated for 15 mins followed by ADP acyl phosphate probe addition and measured after 10 mins by LC-MS/MS analysis relative to control. Particulars: 25 min, condition cancer. A digest of the protocol: as §1
In assay [12] the target is Serine/threonine-protein kinase 10 (Homo sapiens, UniProt O94804). Briefly: Inhibition of LOK in human HeLa cells lysate pre incubated for 15 mins followed by ATP acyl phosphate probe addition and measured after 10 mins by LC-MS/MS analysis. The assay is classed as subcellular.
Chain of Serine/threonine-protein kinase 10 (O94804 whole entry): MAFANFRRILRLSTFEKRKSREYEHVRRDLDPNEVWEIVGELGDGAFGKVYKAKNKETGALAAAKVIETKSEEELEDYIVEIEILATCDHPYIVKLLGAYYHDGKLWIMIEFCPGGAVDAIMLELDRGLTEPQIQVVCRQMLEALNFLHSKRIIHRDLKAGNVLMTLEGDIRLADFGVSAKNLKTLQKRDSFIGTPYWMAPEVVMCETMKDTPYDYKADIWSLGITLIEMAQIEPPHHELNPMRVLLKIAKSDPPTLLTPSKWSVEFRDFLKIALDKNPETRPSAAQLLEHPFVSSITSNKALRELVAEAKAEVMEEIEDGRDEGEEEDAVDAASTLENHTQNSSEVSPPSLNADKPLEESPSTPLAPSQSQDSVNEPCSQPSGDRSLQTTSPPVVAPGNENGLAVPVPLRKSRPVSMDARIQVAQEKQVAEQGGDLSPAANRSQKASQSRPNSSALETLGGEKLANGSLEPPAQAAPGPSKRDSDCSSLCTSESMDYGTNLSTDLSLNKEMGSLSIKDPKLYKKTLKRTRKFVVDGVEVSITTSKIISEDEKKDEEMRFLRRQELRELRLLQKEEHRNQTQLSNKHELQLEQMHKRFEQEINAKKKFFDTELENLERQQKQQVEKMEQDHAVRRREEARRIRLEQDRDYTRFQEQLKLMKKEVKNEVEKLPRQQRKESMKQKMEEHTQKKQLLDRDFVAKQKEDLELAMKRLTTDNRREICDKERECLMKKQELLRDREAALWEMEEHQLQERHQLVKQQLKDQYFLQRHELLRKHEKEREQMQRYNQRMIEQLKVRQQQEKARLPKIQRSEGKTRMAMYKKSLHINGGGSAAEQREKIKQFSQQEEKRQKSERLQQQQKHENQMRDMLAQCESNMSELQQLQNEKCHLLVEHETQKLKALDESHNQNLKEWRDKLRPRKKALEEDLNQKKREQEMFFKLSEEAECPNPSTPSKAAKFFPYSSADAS

Chain of Serine/threonine-protein kinase greatwall (Q96GX5 whole entry, the tested form may be a part): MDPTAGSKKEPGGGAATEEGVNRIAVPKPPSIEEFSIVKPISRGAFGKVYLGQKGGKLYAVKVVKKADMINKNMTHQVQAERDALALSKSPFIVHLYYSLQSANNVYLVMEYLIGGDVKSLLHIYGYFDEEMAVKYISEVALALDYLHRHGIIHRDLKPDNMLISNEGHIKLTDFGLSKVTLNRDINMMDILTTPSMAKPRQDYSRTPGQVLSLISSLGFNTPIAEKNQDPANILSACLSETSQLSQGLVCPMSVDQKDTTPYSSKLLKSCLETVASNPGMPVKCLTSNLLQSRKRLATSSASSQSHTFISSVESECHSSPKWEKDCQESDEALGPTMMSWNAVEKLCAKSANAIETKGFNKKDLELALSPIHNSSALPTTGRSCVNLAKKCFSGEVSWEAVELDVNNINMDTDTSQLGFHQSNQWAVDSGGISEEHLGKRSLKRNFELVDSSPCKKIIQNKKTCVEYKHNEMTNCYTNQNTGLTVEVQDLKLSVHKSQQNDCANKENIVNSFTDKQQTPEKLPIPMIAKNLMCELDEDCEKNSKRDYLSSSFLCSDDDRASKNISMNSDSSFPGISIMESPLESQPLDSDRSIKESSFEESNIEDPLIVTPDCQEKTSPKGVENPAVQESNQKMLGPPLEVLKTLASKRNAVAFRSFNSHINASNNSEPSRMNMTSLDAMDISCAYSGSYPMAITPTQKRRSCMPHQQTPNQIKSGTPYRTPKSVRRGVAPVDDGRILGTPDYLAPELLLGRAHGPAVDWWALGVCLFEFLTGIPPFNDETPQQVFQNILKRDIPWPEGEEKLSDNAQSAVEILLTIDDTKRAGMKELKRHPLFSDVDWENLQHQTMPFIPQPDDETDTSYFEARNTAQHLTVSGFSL
Chain of Calcium/calmodulin-dependent protein kinase type II subunit gamma (Q13555 whole entry, the tested form may be a part): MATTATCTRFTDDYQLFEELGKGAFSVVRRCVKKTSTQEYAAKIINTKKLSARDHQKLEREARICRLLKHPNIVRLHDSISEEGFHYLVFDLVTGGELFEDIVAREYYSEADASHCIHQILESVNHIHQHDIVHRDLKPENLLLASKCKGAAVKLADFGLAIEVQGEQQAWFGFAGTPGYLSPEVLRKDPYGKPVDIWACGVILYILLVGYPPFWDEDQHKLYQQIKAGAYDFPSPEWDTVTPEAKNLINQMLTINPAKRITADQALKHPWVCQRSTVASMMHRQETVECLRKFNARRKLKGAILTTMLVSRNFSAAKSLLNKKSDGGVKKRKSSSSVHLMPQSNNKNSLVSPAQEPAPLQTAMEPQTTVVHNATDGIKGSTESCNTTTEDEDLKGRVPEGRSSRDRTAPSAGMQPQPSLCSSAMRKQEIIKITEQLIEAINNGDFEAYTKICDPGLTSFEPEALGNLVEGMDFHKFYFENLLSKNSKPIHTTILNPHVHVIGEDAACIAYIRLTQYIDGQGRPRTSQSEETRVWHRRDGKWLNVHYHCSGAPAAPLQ
Chain of Cyclin-dependent kinase 9 (P50750 whole entry, the tested form may be a part): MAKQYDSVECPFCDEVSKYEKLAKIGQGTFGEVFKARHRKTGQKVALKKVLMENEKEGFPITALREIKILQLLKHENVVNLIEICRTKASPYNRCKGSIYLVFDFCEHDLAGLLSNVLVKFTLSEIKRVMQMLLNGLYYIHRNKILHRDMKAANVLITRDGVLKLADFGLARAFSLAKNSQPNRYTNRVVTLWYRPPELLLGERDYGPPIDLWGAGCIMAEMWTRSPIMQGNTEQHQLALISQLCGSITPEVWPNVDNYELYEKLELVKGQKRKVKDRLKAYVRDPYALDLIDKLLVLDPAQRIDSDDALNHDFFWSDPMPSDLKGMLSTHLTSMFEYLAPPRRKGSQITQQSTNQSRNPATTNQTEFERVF

Usually IC50 stands for the concentration that inhibits the measured activity by half. A lower IC50 goes with higher potency. In general, inhibition refers to the relative decrease from the control value, in per cent. In the case of `CCOc1cc(N2CCC(O)CC2)ccc1Nc1ncc2c(n1)N(C)c1ccccc1C(=O)N2C`, the IC50 in assay [1], in [3], in assay [5] and in assay [12] was above 50 µM each time. Moreover, the inhibition in [2] is 16.6%; at RPS6KA1/RPS6KA2/RPS6KA3, -2.1%; in assay [4], 10.2%; in assay [6], -9.8%; in assay [7], -8.6%; in [8], -0.3%. The inhibition in [9] was -2.3%; in assay [10], 7.7%. Moreover, in assay [11], the inhibition at 50 µM was -10%.
